Laboratory results reported in ChEMBL document CHEMBL1142937, “Synthesis, affinity profile, and functional activity of muscarinic antagonists with a 1-methyl-2-(2,2-alkylaryl-1,3-oxathiolan-5-yl)pyrrolidine structure” (J Med Chem, 2007).

Legend:
[1] = molecular target: Muscarinic acetylcholine receptor M3 (Cavia porcellus) (UniProt Q8VH26); test: (§1) Antagonist activity at muscarinic receptor M3 assessed as contraction of guinea pig ileum; format: functional, tissue-based; settings: filed as antagonist
Sequence of Muscarinic acetylcholine receptor M3 (Cavia porcellus) (Q8VH26 1-587): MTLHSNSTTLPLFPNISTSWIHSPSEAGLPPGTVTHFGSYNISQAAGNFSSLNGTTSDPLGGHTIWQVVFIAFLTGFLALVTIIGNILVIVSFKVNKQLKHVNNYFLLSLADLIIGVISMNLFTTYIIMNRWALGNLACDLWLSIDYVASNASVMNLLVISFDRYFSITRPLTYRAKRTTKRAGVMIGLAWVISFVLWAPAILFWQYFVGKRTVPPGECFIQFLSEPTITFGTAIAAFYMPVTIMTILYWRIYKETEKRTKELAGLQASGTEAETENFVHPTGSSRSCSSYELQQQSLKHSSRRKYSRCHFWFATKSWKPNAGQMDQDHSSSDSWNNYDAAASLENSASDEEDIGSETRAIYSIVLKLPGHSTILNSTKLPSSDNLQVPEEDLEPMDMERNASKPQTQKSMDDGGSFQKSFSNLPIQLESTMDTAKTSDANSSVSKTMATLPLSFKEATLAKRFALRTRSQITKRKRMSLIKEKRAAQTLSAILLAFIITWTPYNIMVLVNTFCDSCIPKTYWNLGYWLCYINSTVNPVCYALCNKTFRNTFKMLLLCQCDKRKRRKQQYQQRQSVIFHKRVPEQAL
How it was run: (§2)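 Isolated guinea pig tissue preparations (stimulated left atria, ileum, lung strips), run in vitro by a previously described protocol, with the ileum method slightly modified. Agonist dose–response curves were recorded before and after one or two antagonist concentrations. pKb = log(DR−1) − log[B], where DR is the ratio of agonist ED50 after/before antagonist. Some cases were expressed as pA2 from Schild plots constrained to slope −1.0.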

[2] = system: Muscarinic acetylcholine receptor M4, putative (Cavia porcellus); test: Antagonist activity at putative muscarinic receptor M4 assessed as contraction of electrically-stimulated guinea pig lung strips; settings: filed as antagonist
[3] = molecular target: T1, Muscarinic acetylcholine receptor M1 (Homo sapiens, UniProt P11229); test: Binding affinity to human cloned muscarinic receptor M1 expressed in CHO cells; format: cell-based
T1 sequence (P11229 whole entry): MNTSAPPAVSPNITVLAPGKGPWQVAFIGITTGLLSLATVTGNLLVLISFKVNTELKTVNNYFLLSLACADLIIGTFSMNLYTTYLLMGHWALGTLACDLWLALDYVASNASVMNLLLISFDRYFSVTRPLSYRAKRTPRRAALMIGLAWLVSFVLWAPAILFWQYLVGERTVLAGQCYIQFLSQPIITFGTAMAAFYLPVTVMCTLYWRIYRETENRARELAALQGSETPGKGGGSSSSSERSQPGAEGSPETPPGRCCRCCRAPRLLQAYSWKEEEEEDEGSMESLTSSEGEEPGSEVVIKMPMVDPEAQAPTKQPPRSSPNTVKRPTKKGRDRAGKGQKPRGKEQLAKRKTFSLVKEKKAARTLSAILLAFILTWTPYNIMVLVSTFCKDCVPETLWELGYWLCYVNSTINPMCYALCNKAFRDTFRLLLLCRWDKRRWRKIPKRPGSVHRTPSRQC

[4] = molecular target: Muscarinic acetylcholine receptor M3 (Homo sapiens, UniProt P20309); test: Binding affinity to human cloned muscarinic receptor M3 expressed in CHO cells; format: cell-based
Sequence of Muscarinic acetylcholine receptor M3 (Homo sapiens, UniProt P20309) (P20309 whole entry): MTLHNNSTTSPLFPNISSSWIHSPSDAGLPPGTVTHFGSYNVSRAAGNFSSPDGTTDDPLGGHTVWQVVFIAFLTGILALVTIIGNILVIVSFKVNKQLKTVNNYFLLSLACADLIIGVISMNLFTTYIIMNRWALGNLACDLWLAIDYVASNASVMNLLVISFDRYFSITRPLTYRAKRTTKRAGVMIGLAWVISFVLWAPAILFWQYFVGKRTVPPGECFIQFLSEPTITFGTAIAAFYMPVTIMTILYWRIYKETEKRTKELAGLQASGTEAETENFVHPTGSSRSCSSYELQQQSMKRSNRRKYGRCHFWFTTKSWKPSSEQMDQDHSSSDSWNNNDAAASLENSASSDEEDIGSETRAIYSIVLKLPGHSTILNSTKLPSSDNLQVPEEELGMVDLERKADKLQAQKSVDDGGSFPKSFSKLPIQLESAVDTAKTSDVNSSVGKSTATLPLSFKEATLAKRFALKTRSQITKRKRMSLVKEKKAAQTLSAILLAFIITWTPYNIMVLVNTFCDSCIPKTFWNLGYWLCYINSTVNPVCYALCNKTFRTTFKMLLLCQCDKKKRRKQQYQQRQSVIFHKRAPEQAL

[5] = system: Muscarinic acetylcholine receptor M1, putative (Oryctolagus cuniculus); settings: Vas deferens, filed as antagonist
[6] = molecular target: T2, Muscarinic acetylcholine receptor M4 (Homo sapiens, UniProt P08173); test: Binding affinity to human cloned muscarinic receptor M4 expressed in CHO cells; format: cell-based
T2 sequence (P08173 whole entry): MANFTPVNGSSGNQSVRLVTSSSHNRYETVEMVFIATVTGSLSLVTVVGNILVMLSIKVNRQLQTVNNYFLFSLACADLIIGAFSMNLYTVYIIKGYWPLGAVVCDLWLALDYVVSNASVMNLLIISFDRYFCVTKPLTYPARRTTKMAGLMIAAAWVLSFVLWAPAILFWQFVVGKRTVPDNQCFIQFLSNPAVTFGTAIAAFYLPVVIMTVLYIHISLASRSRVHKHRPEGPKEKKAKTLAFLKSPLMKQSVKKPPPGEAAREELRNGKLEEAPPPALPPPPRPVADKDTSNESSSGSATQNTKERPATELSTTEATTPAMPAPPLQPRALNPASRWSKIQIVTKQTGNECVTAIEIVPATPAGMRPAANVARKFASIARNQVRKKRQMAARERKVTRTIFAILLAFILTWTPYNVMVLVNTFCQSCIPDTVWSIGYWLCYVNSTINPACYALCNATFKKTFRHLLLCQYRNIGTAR

[7] = molecular target: T3, Muscarinic acetylcholine receptor M5 (Homo sapiens, UniProt P08912); test: Binding affinity to human cloned muscarinic receptor M5 expressed in CHO cells; format: cell-based
T3 sequence (P08912 whole entry): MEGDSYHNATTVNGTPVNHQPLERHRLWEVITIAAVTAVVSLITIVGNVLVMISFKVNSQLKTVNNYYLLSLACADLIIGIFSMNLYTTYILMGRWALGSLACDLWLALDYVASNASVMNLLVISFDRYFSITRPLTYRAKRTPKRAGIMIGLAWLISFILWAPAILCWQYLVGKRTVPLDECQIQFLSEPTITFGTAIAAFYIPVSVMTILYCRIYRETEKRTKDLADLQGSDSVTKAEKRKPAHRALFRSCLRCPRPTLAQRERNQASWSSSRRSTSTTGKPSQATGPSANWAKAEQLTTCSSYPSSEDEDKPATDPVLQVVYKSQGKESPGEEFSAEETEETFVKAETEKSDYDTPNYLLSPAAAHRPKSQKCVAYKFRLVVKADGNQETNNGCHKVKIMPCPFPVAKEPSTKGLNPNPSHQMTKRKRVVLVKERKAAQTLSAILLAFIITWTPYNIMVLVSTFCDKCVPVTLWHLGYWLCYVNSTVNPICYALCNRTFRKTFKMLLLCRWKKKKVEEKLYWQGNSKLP
How it was run: (§3)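 Equilibrium radioligand binding on CHO cells expressing the cloned human muscarinic subtype. Affinity is reported as pKi.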

[8] = molecular target: Muscarinic acetylcholine receptor M2 (Cavia porcellus); test: Antagonist activity at muscarinic receptor M2 assessed as contraction of electrically-stimulated guinea pig left atria; settings: for Kb: read-out: pA2 (converted); for pKb: filed as antagonist
[9] = molecular target: T4, Muscarinic acetylcholine receptor M2 (Homo sapiens, UniProt P08172); test: Binding affinity to human cloned muscarinic receptor M2 expressed in CHO cells; format: cell-based; how it was run: as §3
T4 sequence (P08172 whole entry): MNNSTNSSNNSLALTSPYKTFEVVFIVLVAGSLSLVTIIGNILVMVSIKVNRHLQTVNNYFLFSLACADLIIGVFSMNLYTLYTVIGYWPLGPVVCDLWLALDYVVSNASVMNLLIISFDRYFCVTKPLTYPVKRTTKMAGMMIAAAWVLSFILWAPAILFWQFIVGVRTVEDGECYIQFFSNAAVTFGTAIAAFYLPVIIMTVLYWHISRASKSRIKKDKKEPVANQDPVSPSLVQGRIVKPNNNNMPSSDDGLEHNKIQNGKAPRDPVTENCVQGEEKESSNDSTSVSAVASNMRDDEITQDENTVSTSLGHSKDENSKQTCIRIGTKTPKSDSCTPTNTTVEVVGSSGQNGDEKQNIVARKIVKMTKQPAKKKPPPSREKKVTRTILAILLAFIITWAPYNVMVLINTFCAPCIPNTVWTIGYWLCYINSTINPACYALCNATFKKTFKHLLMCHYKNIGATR

[10] = molecular target: Muscarinic acetylcholine receptor M3 (Cavia porcellus, UniProt Q8VH26); test: as §1; format: functional, tissue-based; settings: read-out: pA2 (converted); how it was run: as §2
Sequence of Muscarinic acetylcholine receptor M3 (Cavia porcellus, UniProt Q8VH26) (Q8VH26 whole entry): as the sequence (Q8VH26 1-587) above

Structure (SMILES)	pKb [1]	pKb [2]	Ki [3]	Ki [4]	pKb [5]	Ki [6]	Ki [7]	Kb [8]	Ki [9]	pKb [8]	Kb [10]
C[N+]1(C)CCC[C@H]1[C@H]1CS[C@@](c2ccccc2)(C2CCCCC2)O1	9.66	7.99	0.117 nM (antagonist)	0.339 nM (antagonist)	9.97	0.871 nM (antagonist)	0.107 nM (antagonist)	1 nM (antagonist)	0.955 nM (antagonist)	–	–
CN1CCC[C@H]1[C@H]1CS[C@@](c2ccccc2)(C2CCCCC2)O1	8.92	6.22	1.38 nM (antagonist)	0.891 nM (antagonist)	7.41	2.34 nM (antagonist)	1.35 nM (antagonist)	–	2.75 nM (antagonist)	8.82	–
C[N+]1(C)[C@@H]2C[C@@H](OC(=O)[C@H](CO)c3ccccc3)C[C@H]1[C@@H]1O[C@@H]12 [METHSCOPOLAMINE]	–	–	–	–	–	–	–	–	–	–	0.617 nM (antagonist)
C[N+]1(C)CCC[C@H]1[C@H]1CS[C@](c2ccccc2)(C2CCCCC2)O1	8.5	7.47	0.251 nM (antagonist)	0.589 nM (antagonist)	9.52	0.871 nM (antagonist)	0.2 nM (antagonist)	4.27 nM (antagonist)	0.776 nM (antagonist)	–	–
CN1CCC[C@H]1[C@H]1CS[C@](c2ccccc2)(C2CCCCC2)O1	7.7	5.92	1.48 nM (antagonist)	1.7 nM (antagonist)	8.32	1.2 nM (antagonist)	2 nM (antagonist)	–	4.27 nM (antagonist)	6.91	–
C[N+](C)(C)C[C@@H]1CS[C@@](c2ccccc2)(C2CCCCC2)O1	8.79	6.24	1.1 nM (antagonist)	1.78 nM (antagonist)	8.81	6.17 nM (antagonist)	2.82 nM (antagonist)	–	7.59 nM (antagonist)	8.47	–
CN1CCC[C@@H]1[C@@H]1CSC(c2ccccc2)(c2ccccc2)O1	8.44	6.06	0.759 nM (antagonist)	2.45 nM (antagonist)	8.66	2 nM (antagonist)	3.24 nM (antagonist)	–	2.75 nM (antagonist)	7.97	–
CN1CCC[C@@H]1[C@@H]1CS[C@@](c2ccccc2)(C2CCCCC2)O1	7.65	5.98	0.912 nM (antagonist)	1.45 nM (antagonist)	7.95	1.26 nM (antagonist)	1.2 nM (antagonist)	–	4.47 nM (antagonist)	7.13	–
C[N+]1(C)CCC[C@@H]1[C@@H]1CSC(c2ccccc2)(c2ccccc2)O1	8.26	6.52	2.34 nM (antagonist)	5.01 nM (antagonist)	8.49	3.47 nM (antagonist)	3.47 nM (antagonist)	–	3.39 nM (antagonist)	7.76	–
CN1CCC[C@H]1[C@H]1CSC(c2ccccc2)(c2ccccc2)O1	8.05	6.41	3.47 nM (antagonist)	5.25 nM (antagonist)	7.93	3.31 nM (antagonist)	5.62 nM (antagonist)	–	4.9 nM (antagonist)	7.58	–
C[N+]1(C)CCC[C@@H]1[C@@H]1CS[C@@](c2ccccc2)(C2CCCCC2)O1	8.79	6.47	0.501 nM (antagonist)	0.912 nM (antagonist)	9.53	0.708 nM (antagonist)	0.776 nM (antagonist)	–	0.832 nM (antagonist)	8.6	–
C[N+]1(C)CCC[C@@H]1[C@@H]1CS[C@](c2ccccc2)(C2CCCCC2)O1	8.84	6.55	0.955 nM (antagonist)	4.9 nM (antagonist)	8.49	1.82 nM (antagonist)	3.24 nM (antagonist)	–	1.48 nM (antagonist)	8.54	–
C[N+]1(C)CCC[C@H]1[C@H]1CSC(c2ccccc2)(c2ccccc2)O1	9.16	7.79	0.295 nM (antagonist)	0.741 nM (antagonist)	9.56	0.468 nM (antagonist)	0.407 nM (antagonist)	–	0.468 nM (antagonist)	8.78	–
CN1CCC[C@@H]1[C@@H]1CS[C@](c2ccccc2)(C2CCCCC2)O1	8.55	6.03	0.347 nM (antagonist)	2.19 nM (antagonist)	9.16	1 nM (antagonist)	2 nM (antagonist)	–	1.07 nM (antagonist)	8.07	–
